The source made the active and inactive calls.
How the values were obtained:
[1] = Aqueous solubility of the compound in DPBS incubated for 24 hrs by LC/MS/MS method relative to SH-1242; format: physicochemical; settings: buffer
HUVEC [2] = assay: Antiangiogenic activity in HUVEC exposed to human HeLa cells derived conditioned media assessed as inhibition of hypoxia-induced cell tube formation at 100 nM incubated for 20 hrs; format: functional, cell-based
Outline: (§1)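 Conditioned medium from RPE or HeLa cells grown in M199 with 1% FBS under hypoxia ± compound, passed through a 3 kDa cut-off filter. Proliferation: 5 x 10^3 endothelial cells on gelatin, 24 h, then CM 24 h; [3H]-thymidine incorporation, DNA solubilized in 0.2 N NaOH/0.1% SDS, scintillation counting. Migration: 1 x 10^5 cells in Transwell upper well over CM, 4 h, H&E stain, migrated cells counted. Tube formation: 2 x 10^5 cells on Matrigel in CM, 20 h, tube length measured in 5 random fields (x100).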

Mus musculus [3] = assay: Suppression of hypoxia-mediated retinal neovascularization in mouse model of oxygen-induced retinopathy assessed as reduction in retinal neovascular tufts at 100 nM dosed via intravitreal route; format: functional, organism-based
Outline: (§2)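 Newborn mice held in 75% ± 0.5% O2 from P7 to P12. Intravitreal injection of compound or PBS at P14 (n = 6). Retinas whole-mounted at P17 and stained with isolectin B4-594. Neovascular tuft area per retina measured by image analysis; mean ± SEM.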

HUVEC [4] = assay: Antiangiogenic activity in HUVEC exposed to human HeLa cells derived conditioned media assessed as inhibition of hypoxia-induced [3H]-thymidine incorporation at 100 nM incubated for 24 hrs by liquid scintillation counting assay; format: functional, cell-based; outline: as §1
HUVEC [5] = assay: Antiangiogenic activity in HUVEC exposed to human HeLa cells derived conditioned media assessed as inhibition of hypoxia-induced cell migration at 100 nM incubated for 4 hrs by H and E staining based inverted phase contrast microscopy; format: functional; outline: as §1
Mus musculus [6] = assay: Suppression of hypoxia-mediated retinal neovascularization in mouse model of oxygen-induced retinopathy assessed as reduction in retinal neovascular tufts at 1 uM dosed via intravitreal route; format: functional, organism-based; outline: as §2
[7] = target: T1, Hypoxia-inducible factor 1-alpha (Homo sapiens, UniProt Q16665); assay: Inhibition of HIF-1alpha in human HRE-A549 cells pre-incubated for 1 hr before exposure to hypoxia for 24 hrs by HRE-luciferase reporter gene assay; format: cell-based
Outline: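 A549 cells stably carrying an HRE-luciferase reporter (G418 600 μg/mL selection), kept in DMEM/10% FBS and grown to 80-90% confluence. Serum withdrawn overnight, compound added 1 h before 24 h hypoxia (1% O2, 5% CO2, 94% N2, 37 °C). Luciferase read by luminometer. IC50 is the mean of three independent experiments with standard error.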
Target sequence in this assay (Q16665 whole entry): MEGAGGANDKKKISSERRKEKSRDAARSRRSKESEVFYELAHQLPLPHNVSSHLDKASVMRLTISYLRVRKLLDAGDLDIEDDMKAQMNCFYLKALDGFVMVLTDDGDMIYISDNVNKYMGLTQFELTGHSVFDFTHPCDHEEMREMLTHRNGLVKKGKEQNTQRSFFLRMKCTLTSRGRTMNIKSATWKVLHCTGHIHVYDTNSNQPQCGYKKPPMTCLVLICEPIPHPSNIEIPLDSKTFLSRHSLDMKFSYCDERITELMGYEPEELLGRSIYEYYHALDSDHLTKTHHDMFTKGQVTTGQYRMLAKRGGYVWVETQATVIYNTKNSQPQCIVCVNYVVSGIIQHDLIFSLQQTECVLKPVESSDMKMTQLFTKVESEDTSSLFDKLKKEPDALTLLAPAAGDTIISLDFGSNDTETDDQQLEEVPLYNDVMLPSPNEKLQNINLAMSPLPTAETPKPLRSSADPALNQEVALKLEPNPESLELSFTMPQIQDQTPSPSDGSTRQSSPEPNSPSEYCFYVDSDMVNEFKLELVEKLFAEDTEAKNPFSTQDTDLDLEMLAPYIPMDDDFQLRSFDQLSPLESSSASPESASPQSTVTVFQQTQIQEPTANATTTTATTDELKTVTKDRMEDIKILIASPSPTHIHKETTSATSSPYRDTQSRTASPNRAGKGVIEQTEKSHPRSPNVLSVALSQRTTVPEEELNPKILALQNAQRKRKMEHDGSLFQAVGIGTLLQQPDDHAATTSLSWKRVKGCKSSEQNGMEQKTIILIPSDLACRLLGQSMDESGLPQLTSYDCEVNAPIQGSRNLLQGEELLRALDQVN

[8] = target: T1, Hypoxia-inducible factor 1-alpha; assay: Induction of HIF-1alpha destabilization in human HCT116 cells under hypoxic conditions assessed as reduction in hypoxia-induced VEGF production at 100 nM by ELISA
Target sequence in this assay (Q16665 whole entry, looked up): as the sequence (Q16665 whole entry) above

Homo sapiens [9] = organism: Homo sapiens; assay: Antiangiogenic activity in HRMEC exposed to human RPE cells derived conditioned media assessed as inhibition of hypoxia-induced cell migration at 100 nM incubated for 4 hrs by H and E staining based inverted phase contrast microscopy; format: functional; outline: as §1
[10] = target: T1, Hypoxia-inducible factor 1-alpha; assay: Induction of HIF-1alpha destabilization in human HCT116 cells under hypoxic conditions at 100 nM by Western blot method
Target sequence in this assay (Q16665 whole entry, looked up): as the sequence (Q16665 whole entry) above

Mus musculus [11] = assay: Suppression of hypoxia-mediated retinal neovascularization in mouse model of oxygen-induced retinopathy assessed as reduction in retinal neovascular tufts at 100 nM dosed via intravitreal route relative to SH-1242; format: functional, organism-based; outline: as §2
[12] = target: T1, Hypoxia-inducible factor 1-alpha; assay: Induction of HIF-1alpha destabilization in human HCT116 cells under hypoxic conditions assessed as reduction in hypoxia-induced VEGFA mRNA expression at 100 nM
Target sequence in this assay (Q16665 whole entry, looked up): as the sequence (Q16665 whole entry) above

Homo sapiens [13] = organism: Homo sapiens; assay: Antiangiogenic activity in HRMEC exposed to human RPE cells derived conditioned media assessed as inhibition of hypoxia-induced [3H]-thymidine incorporation at 100 nM incubated for 24 hrs by liquid scintillation counting assay; format: functional; outline: as §1
Homo sapiens [14] = organism: Homo sapiens; assay: Antiangiogenic activity in HRMEC exposed to human RPE cells derived conditioned media assessed as inhibition of hypoxia-induced tube formation at 100 nM incubated for 20 hrs; format: functional; outline: as §1
[15] = target: T1, Hypoxia-inducible factor 1-alpha; assay: Inhibition of HIF-1alpha in human A549 cell lysates assessed as reduction in Hsp90 and HIF-1alpha interaction at 1.25 uM in presence of ATP for 30 mins at 37 degC by immunoprecipitation and immunoblotting assay
Outline: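 Lysate from A549 cells exposed to 100 μM CoCl2 for 5 h, incubated with compound ± 20 mM ATP for 30 min at 37 °C. HIF-1α immunoprecipitated overnight at 4 °C, then protein G-agarose 2 h at 4 °C. Complex boiled in Laemmli buffer, run on 6% SDS-PAGE, blotted for HSP90.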
Target sequence in this assay (Q16665 whole entry, looked up): as the sequence (Q16665 whole entry) above

Row | Compound | IC50 [7] | further results
1 | COc1ccc(C(C)C(=O)c2ccc(N3CCCCC3)cc2OC)cc1OC (racemic) | – | fold change (FC) [1]: 93; Activity (HUVEC [2]): Active; Activity (Mus musculus [3]): Active; Activity (HUVEC [4]): Active; Activity (HUVEC [5]): Active; Activity (Mus musculus [6]): Active
2 | COc1ccc(C(C)C(=O)c2ccc(N(C)C)cc2OC)cc1OC (racemic) | > 15000 nM | –
3 | COc1ccc(N(Cc2ccccc2)C(=O)c2ccc3c(c2OC)C=CC(C)(C)O3)cc1OC | 10800 nM | –
4 | COc1ccc(C(=O)C(C)c2ccc(OC)c(OC)c2)c(OC)c1 (racemic) | > 15000 nM | –
5 | C=CCC(C(=O)c1ccc2c(c1OC)C=CC(C)(C)O2)c1ccc(OC)c(OC)c1 (stereo unspecified) | 8450 nM | –
6 | COc1ccc([C@@H](C)C(=O)c2ccc(NCc3ccc(C#N)cc3)cc2OC)cc1OC | – | Activity (Mus musculus [3]): Active
7 | COc1ccc(C(F)C(=O)c2ccc3c(c2OC)C=CC(C)(C)O3)cc1OC (stereo unspecified) | 6350 nM | –
8 | COc1ccc(C(C)C(=O)c2ccc3c(c2OC)C=CC(C)(C)O3)cc1OC (racemic) | 1360 nM | –
9 | CCN(C(=O)c1ccc2c(c1OC)C=CC(C)(C)O2)c1ccc(OC)c(OC)c1 | 5250 nM | –
10 | COc1ccc(C(C)C(=O)c2ccc(O)cc2OC)cc1OC (racemic) | > 15000 nM | –
11 | COc1ccc(C(C)C(=O)c2ccc(NCc3ccc(C#N)cc3)cc2OC)cc1OC (racemic) | – | fold change (FC) [1]: 17; Activity (HUVEC [2]): Active; Activity [8]: Active; Activity (Homo sapiens [9]): Active; Activity [10]: Active; Activity (Mus musculus [11]): Active; Activity (HUVEC [4]): Active; Activity [12]: Active; Activity (HUVEC [5]): Active; Activity (Homo sapiens [13]): Active; Activity (Homo sapiens [14]): Active; inhibition [15]: Active
12 | COc1ccc([C@H](C)C(=O)c2ccc(NCc3ccc(C#N)cc3)cc2OC)cc1OC | – | Activity (Mus musculus [3]): Active
13 | COc1ccc(C(Cc2ccccc2)C(=O)c2ccc3c(c2OC)C=CC(C)(C)O3)cc1OC (stereo unspecified) | 12000 nM | –
14 | COc1ccc(CC(O)c2ccc3c(c2OC)C=CC(C)(C)O3)cc1OC (stereo unspecified) | 8880 nM | –
15 | COc1ccc(C(C)C(=O)c2ccc(N3CCCC3)cc2)cc1OC (racemic) | 2610 nM | –
16 | COc1ccc(CC(OC(C)=O)c2ccc3c(c2OC)C=CC(C)(C)O3)cc1OC (stereo unspecified) | 3040 nM | –
17 | COc1ccc(N(C)C(=O)c2ccc3c(c2OC)C=CC(C)(C)O3)cc1OC | 3150 nM | –

Further lines, with some results ahead:

Row | IC50 [7] | Compound | further results
18 | 1440 nM | COc1c(C(=O)Cc2cccc(O)c2)ccc2c1C=CC(C)(C)O2 | –
19 | 880 nM | COc1c(C(=O)Cc2ccccc2)ccc2c1C=CC(C)(C)O2 | –
20 | 2880 nM | COc1c(C(=O)Cc2ccc(Cl)c(Cl)c2)ccc2c1C=CC(C)(C)O2 | –
21 | 1020 nM | COc1c(C(=O)Cc2ccc(F)cc2)ccc2c1C=CC(C)(C)O2 | –
22 | 2150 nM | COc1ccc(CC(=O)c2ccc3c(c2OC)C=CC(C)(C)O3)cc1OC | Activity (Mus musculus [3]): Active; Activity (Mus musculus [6]): Active
23 | 940 nM | COc1c(C(=O)Cc2ccccc2O)ccc2c1C=CC(C)(C)O2 | –
24 | 3210 nM | COc1ccccc1CC(=O)c1ccc2c(c1OC)C=CC(C)(C)O2 | –
25 | 1330 nM | COc1c(C(=O)Cc2ccc3c(c2)OCCO3)ccc2c1C=CC(C)(C)O2 | –
26 | 820 nM | COc1cccc(CC(=O)c2ccc3c(c2OC)C=CC(C)(C)O3)c1 | –
27 | 790 nM | COc1c(C(=O)Cc2ccc(O)cc2)ccc2c1C=CC(C)(C)O2 | –
28 | 2040 nM | COc1ccc(NC(=O)c2ccc3c(c2OC)C=CC(C)(C)O3)cc1OC | –
29 | 6210 nM | COc1ccc(CC(=O)c2ccc3c(c2OC)C=CC(C)(C)O3)cc1 | –
30 | 3410 nM | COc1c(C(=O)Cc2ccc3c(c2)OCO3)ccc2c1C=CC(C)(C)O2 | –
31 | 100 nM | COc1c(C(=O)Cc2ccccc2F)ccc2c1C=CC(C)(C)O2 | –
32 | 1270 nM | COc1c(C(=O)Cc2ccc(F)c(F)c2)ccc2c1C=CC(C)(C)O2 | –
33 | 360 nM | COc1c(C(=O)Cc2cccc(F)c2)ccc2c1C=CC(C)(C)O2 | –

Source: ChEMBL document CHEMBL4196224, “Novel Hypoxia-Inducible Factor 1α (HIF-1α) Inhibitors for Angiogenesis-Related Ocular Diseases: Discovery of a Novel Scaffold via Ring-Truncation Strategy” (J Med Chem, 2018)
